Assay results from ChEMBL document CHEMBL1629507, “Small molecule inhibitors of hantavirus infection” (Bioorg Med Chem Lett, 2010).
Where a SMILES comes first, the peptide text is derived from it. [ ]: non-standard residue; d: D form. The star is where a group is joined. Phe(4-F) = N[CH](Cc1ccc(F)cc1)C(=O)O; Tos = Cc1ccc(S(=O)(=O)*)cc1

What follows are compounds tested against Integrin alpha-V/beta-3 (Homo sapiens) (UniProt P05106+P06756) (assay: Inhibition of human alphaVbeta3 receptor expressed in african green monkey Vero E6 cells assessed as inhibition of SNV infection in cells at 1 uM by immunofluorescent assay).
Assay type: cell-based
Summary of the method: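 Vero E6 cells (10^4/well, duplicate wells) were grown 24 h at 37 °C in MEM with 2.5% FBS. They were pretreated 1 h at 37 °C with small molecules (1 µM) or cyclic peptides (2 mM, in PBS pH 7.4). SNV strain SN77734 (500–1,000 FFU/ml) was then added for 1 h, then washed out. After 24–36 h, cells were fixed and stained with anti-SNV N plus FITC antibody, and foci counted. % inhibition is relative to untreated cells, normalized to ReoPro 80 µg/ml set as 80%; at least 4 replicates.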
Work on CCOC(=O)c1sc2nc(SCC(=O)NCc3ccccc3)n(Cc3ccco3)c(=O)c2c1C yielded an inhibition of 25.9%.
CCOC(=O)C(NC(=O)/C(=C/c1ccc(Cl)cc1)NC(=O)c1ccco1)C(C)C (stereo not drawn) was tested, and the inhibition was 0%.
With COc1ccccc1CNC(=O)C1CCCN(c2ncnc3onc(-c4ccc(F)cc4)c23)C1 (stereo not drawn) the inhibition was 16%.
With CC(C)c1ccc(S(=O)(=O)c2nnn3c2nc(NC(C)c2ccccc2)c2sccc23)cc1 (stereo not drawn) the inhibition was 8%.
Work on COc1ccc(CCNC(=O)C(Cc2ccccc2)NS(=O)(=O)c2ccc(Cl)cc2)cc1OC (stereo not drawn) yielded an inhibition of 14%.
O=C(NCc1ccc(Cl)cc1)C1CCCN(c2ncnc3onc(-c4ccc(F)cc4)c23)C1 (stereo not drawn) showed an inhibition of 23.6%.
In the case of O=C(NCCC1=CCCCC1)C(Cc1ccccc1)NS(=O)(=O)c1cccc2cccnc12 (stereo not drawn), the inhibition is reported as 19.3%.
Compound CN1CCN(C(=O)C(Cc2ccccc2)NS(=O)(=O)c2cccc3cccnc23)CC1 (stereo not drawn) has an inhibition of 0%.
In the case of N#Cc1ccccc1OCC(=O)N/N=C/c1cc(Br)ccc1OC(=O)c1ccccc1, the inhibition is reported as 15%.
CC1(C)CC(=O)c2cc(C(=O)NCCCN3CCOCC3)c(=O)n(-c3ccc(Cl)cc3)c2C1 showed an inhibition of 18%.
With O=C(CSc1nc2ccccc2n1S(=O)(=O)c1ccc(Cl)cc1)NCCc1ccccc1 the inhibition was 13.6%.
Work on O=C(NCc1ccc2c(c1)OCO2)C(Cc1ccccc1)NS(=O)(=O)c1cccc2nsnc12 (stereo not drawn) yielded an inhibition of 0%.
In the case of O=C(NCCc1ccccc1)C(Cc1ccccc1)NS(=O)(=O)c1cccc2nsnc12 (stereo not drawn), the inhibition is reported as 0%.
In the case of COc1ccc(OC)c(CNC(=O)C2CCCN(c3ncnc4onc(-c5ccc(F)cc5)c34)C2)c1 (stereo not drawn), the inhibition is reported as 28%.
Cc1ccc(S(=O)(=O)NC(Cc2ccccc2)C(=O)NC(CCCNC(=N)N)C(=O)O)cc1 (stereo not drawn) (Tos-Phe-Arg-OH; configuration not given here) gave an inhibition of 0%.
CCc1ccc(CNC(=O)C2CCCN(c3ncnc4onc(-c5ccc(F)cc5)c34)C2)cc1 (stereo not drawn) gave an inhibition of 7%.
For Cc1cccc(CN2C(=O)c3ccccc3Sc3ccc(C(=O)NCc4ccco4)cc32)c1, the inhibition was 26%.
Work on COc1ccc(Cl)cc1NC(=O)C(Cc1ccccc1)NS(=O)(=O)c1cccc2cccnc12 (stereo not drawn) yielded an inhibition of 8%.
O=C(C(Cc1ccccc1)NS(=O)(=O)c1cccc2cccnc12)N1CCOCC1 (stereo not drawn) showed an inhibition of 4.5%.
O=C(NCc1cccc(Cl)c1)C1CCCN(c2ncnc3onc(-c4ccc(F)cc4)c23)C1 (stereo not drawn) gave an inhibition of 6%.
With COc1cccc(C(CC(=O)NCCCN2CCOCC2)NS(=O)(=O)c2ccc(C)cc2)c1OC (stereo not drawn) the inhibition was 0%.
Cc1nnc(SCC(=O)NCCc2cccs2)c2nn(-c3ccccc3)c(C)c12 was tested, and the inhibition was 17%.
For NS(=O)(=O)c1ccc(CCNC(=O)C(Cc2ccccc2)NS(=O)(=O)c2cccc3nsnc23)cc1 (stereo not drawn), the inhibition was 9.6%.
Work on N#Cc1ccccc1Cn1c(=O)n(CCC(=O)NCc2ccc3c(c2)OCO3)c(=O)c2ccccc21 yielded an inhibition of 1%.
Cc1cccc(OCC(=O)N/N=C/c2ccc(OC(=O)/C=C/c3ccco3)cc2)c1 gave an inhibition of 8%.
For O=C(C(Cc1ccccc1)NS(=O)(=O)c1ccc2nsnc2c1)N1CCC2(CC1)OCCO2 (stereo not drawn), the inhibition was 6%.
For O=C(NC1CCCCCC1)C(Cc1ccccc1)NS(=O)(=O)c1cccc2nsnc12 (stereo not drawn), the inhibition was 0%.
For O=C(NCC1CCCO1)C(Cc1ccccc1)NS(=O)(=O)c1cccc2nsnc12 (stereo not drawn), the inhibition was 2%.
Compound O=C1c2cccnc2C(=O)N1Cc1ccc(F)cc1S(=O)(=O)N1CCN(c2ccccc2F)CC1 has an inhibition of 2.3%.
Work on CC1CCN(CCNC(=O)C(Cc2ccccc2)NS(=O)(=O)c2cccc3cccnc23)CC1 (stereo not drawn) yielded an inhibition of 7%.
For O=C(CSc1nc2ccccc2c(=O)n1Cc1ccc2c(c1)OCO2)NCc1ccco1, the inhibition was 34.2%.
COc1ccc(C(CC(=O)NCCN2CCOCC2)NS(=O)(=O)c2ccc(Cl)cc2)cc1 (stereo not drawn) gave an inhibition of 0%.
O=C(NCc1ccccc1Cl)C(Cc1ccccc1)NS(=O)(=O)c1cccc2nsnc12 (stereo not drawn) gave an inhibition of 0%.
For CCOC(=O)N1CCN(C(=O)C(Cc2ccccc2)NS(=O)(=O)c2ccc3nsnc3c2)CC1 (stereo not drawn), the inhibition was 4%.
Work on Cc1ccc(Cl)cc1NC(=O)C(Cc1ccccc1)NS(=O)(=O)c1cccc2nsnc12 (stereo not drawn) yielded an inhibition of 3.2%.
For CCc1ccccc1NC(=O)C(Cc1ccccc1)NS(=O)(=O)c1cccc2nsnc12 (stereo not drawn), the inhibition was 2%.
For O=C(N/N=C1\C(=O)N(CN(Cc2ccccc2)Cc2ccccc2)c2ccccc21)c1cccs1, the inhibition was 3.8%.
In the case of COc1ccc(N2CCN(C(=O)Cc3csc4nc(-c5ccc(F)cc5)cn34)CC2)cc1, the inhibition is reported as 0%.
Compound O=C1c2cccnc2C(=O)N1Cc1ccc(F)cc1S(=O)(=O)N1CCC(Cc2ccccc2)CC1 has an inhibition of 0%.
Work on Cc1noc2ncnc(N3CCCC(C(=O)NCc4ccc5c(c4)OCO5)C3)c12 (stereo not drawn) yielded an inhibition of 3%.
In the case of COc1cccc(CNC(=O)C(Cc2ccccc2)NS(=O)(=O)c2cccc3cccnc23)c1 (stereo not drawn), the inhibition is reported as 0.8%.
CCOc1ccccc1CNC(=O)C1CCCN(c2ncnc3onc(-c4ccc(F)cc4)c23)C1 (stereo not drawn) gave an inhibition of 18%.
O=C(Cn1c(=O)n(Cc2ccc3c(c2)OCO3)c(=O)c2ccccc21)NCCc1ccccc1 was tested, and the inhibition was 25.9%.
COc1ccccc1CNC(=O)C(Cc1ccccc1)NS(=O)(=O)c1cccc2nsnc12 (stereo not drawn) gave an inhibition of 4.8%.
For CC(NC(=O)C(Cc1ccccc1)NS(=O)(=O)c1cccc2nsnc12)c1ccccc1 (stereo not drawn), the inhibition was 2%.
CCC(Sc1nc2ccsc2c(=O)n1Cc1ccc2c(c1)OCO2)C(=O)NCc1ccco1 (stereo not drawn) gave an inhibition of 41%.
Cc1cc(C)cc(-n2c(=O)c3sccc3n(CC(=O)N3CCN(c4ccccc4)CC3)c2=O)c1 was tested, and the inhibition was 2.2%.
With COc1ccc(CNC(=O)c2ccc3c(c2)N(Cc2ccccc2)C(=O)c2ccccc2S3)cc1 the inhibition was 22%.
Nc1c([S+]([O-])Cc2ccc(Cl)cc2)sc2nc(-c3cccs3)cc(-c3ccccc3)c12 (stereo not drawn) was tested, and the inhibition was 1%.
COc1ccc(/C=N/NC(=O)c2sc3ccccc3c2Cl)cc1CSc1ccccn1 gave an inhibition of 0%.
For COc1ccc(NC(=O)C(Cc2ccccc2)NS(=O)(=O)c2cccc3cccnc23)c(OC)c1 (stereo not drawn), the inhibition was 22.5%.
For CN1CCN(c2ccccc2NC(=O)C(Cc2ccccc2)NS(=O)(=O)c2cccc3nsnc23)CC1 (stereo not drawn), the inhibition was 9.6%.
In the case of COc1ccc([N+](=O)[O-])cc1NC(=O)C(Cc1ccccc1)NS(=O)(=O)c1cccc2nsnc12 (stereo not drawn), the inhibition is reported as 8%.
With O=C(CSc1nc2ccsc2c(=O)n1-c1ccc(Cl)cc1)NCCc1ccc(Cl)cc1 the inhibition was 11.4%.
For Cc1cccc(CN2C(=O)c3ccccc3Sc3ccc(C(=O)NCc4cccs4)cc32)c1, the inhibition was 8.3%.
Work on O=C(NCc1ccccc1Cl)C(Cc1ccccc1)NS(=O)(=O)c1cccc2cccnc12 (stereo not drawn) yielded an inhibition of 21.4%.
Cc1cccc(C)c1NC(=S)N/N=C\c1cn(C)c2ccc(S(=O)(=O)N3CCOCC3)cc12 was tested, and the inhibition was 0%.
With O=C(N/N=C/c1ccc(Br)s1)c1cc(-c2ccccc2)nc2ccccc12 the inhibition was 5%.
Work on Cc1ccc(CNC(=O)C(Cc2ccccc2)NS(=O)(=O)c2cccc3cccnc23)cc1 (stereo not drawn) yielded an inhibition of 0%.
O=C(CCn1c(=O)c2ccccc2n(Cc2cc(=O)n3ccccc3n2)c1=O)NCc1ccco1 gave an inhibition of 15%.
For COc1ccc(CCNC(=O)C(Cc2ccccc2)NS(=O)(=O)c2ccc(Br)cc2)cc1OC (stereo not drawn), the inhibition was 14%.
With O=C(NCC1COc2ccccc2O1)C(Cc1ccccc1)NS(=O)(=O)c1ccc2nsnc2c1 (stereo not drawn) the inhibition was 20%.
Compound Cc1ccc(S(=O)(=O)N2CCN(C(=O)CSc3nnc(C)c(=O)[nH]3)C2c2ccccc2)cc1 (stereo not drawn) has an inhibition of 4%.
COc1ccc(OC)c(CNC(=O)C2CCCN(c3ncnc4onc(C)c34)C2)c1 (stereo not drawn) showed an inhibition of 0%.
For O=C(NCc1cccnc1)C(Cc1ccccc1)NS(=O)(=O)c1cccc2nsnc12 (stereo not drawn), the inhibition was 35%.
Work on Cc1cccc(NC(=O)C(Cc2ccccc2)NS(=O)(=O)c2cccc3nsnc23)n1 (stereo not drawn) yielded an inhibition of 17.7%.
Work on O=C(Nc1ccccc1)C(Cc1ccccc1)NS(=O)(=O)c1cccc2cccnc12 (stereo not drawn) yielded an inhibition of 0%.
O=C(O)CCCCCNC(=O)/C(=C/c1ccccc1)NC(=O)c1ccco1 was tested, and the inhibition was 0%.
In the case of O=C(CSc1nc2nccnc2c(=O)n1Cc1ccc2c(c1)OCO2)NCCc1ccccc1, the inhibition is reported as 8%.
In the case of COc1ccc(S(=O)(=O)NC(CC(=O)NCc2ccc3c(c2)OCO3)c2ccco2)cc1 (stereo not drawn), the inhibition is reported as 0%.
CCC1CCCCN1CCNC(=O)C(Cc1ccccc1)NS(=O)(=O)c1ccc2nsnc2c1 (stereo not drawn) was tested, and the inhibition was 0%.
In the case of O=C(NCc1cccs1)C(Cc1ccccc1)NS(=O)(=O)c1cccc2cccnc12 (stereo not drawn), the inhibition is reported as 12%.
In the case of O=C(Cn1c(=O)n(Cc2ccco2)c(=O)c2sc3ccccc3c21)NCc1ccc(Cl)cc1, the inhibition is reported as 0%.
O=C(NCc1ccc(Cl)cc1)C(Cc1ccccc1)NS(=O)(=O)c1cccc2cccnc12 (stereo not drawn) gave an inhibition of 9.1%.
For COc1ccc(Cc2cccc(CNC(=O)C3CCCN(c4ncnc5onc(-c6ccc(F)cc6)c45)C3)c2)cc1 (stereo not drawn), the inhibition was 39%.
O=C(CC(NS(=O)(=O)c1ccc(Cl)cc1)c1ccco1)NCc1cccnc1 (stereo not drawn) gave an inhibition of 9.6%.
In the case of O=C(NCc1ccccc1)C(Cc1ccccc1)NS(=O)(=O)c1cccc2cccnc12 (stereo not drawn), the inhibition is reported as 11.2%.
In the case of COc1ccccc1C1CC(c2c(O)[nH]c(=O)n(CCc3ccccc3)c2=O)=Nc2ccccc2S1 (stereo not drawn), the inhibition is reported as 18%.
With Cc1ccc(S(=O)(=O)NC(Cc2ccc(F)cc2)C(=O)NC(CCCNC(=N)N)C(=O)O)cc1 (stereo not drawn) (Tos-[Phe(4-F)]-Arg-OH; configuration not given here) the inhibition was 0%.
O=C(NCCc1ccc(Cl)cc1)C1CCCN(c2ncnc3onc(-c4ccc(F)cc4)c23)C1 (stereo not drawn) showed an inhibition of 14.5%.
In the case of CCCN(CCC)CCNC(=O)C(Cc1ccccc1)NS(=O)(=O)c1cccc2nsnc12 (stereo not drawn), the inhibition is reported as 34%.
O=C(CSc1nc2nccnc2c(=O)n1Cc1cccs1)NCCc1ccccc1 was tested, and the inhibition was 6%.
Compound Cc1cc(NC(=O)C(Cc2ccccc2)NS(=O)(=O)c2cccc3cccnc23)no1 (stereo not drawn) has an inhibition of 9.6%.
In the case of C/C=C/C(=O)NC(=S)NNC(=O)C(Oc1ccccc1)Oc1ccccc1, the inhibition is reported as 16.1%.
O=C(c1ccco1)N1CCN(C(=O)C(Cc2ccccc2)NS(=O)(=O)c2ccc3nsnc3c2)CC1 (stereo not drawn) gave an inhibition of 22%.
COc1ccc(OC)c(NC(=O)C(Cc2ccccc2)NS(=O)(=O)c2cccc3nsnc23)c1 (stereo not drawn) showed an inhibition of 6.4%.
With O=C(NCc1ccco1)C(Cc1ccccc1)NS(=O)(=O)c1ccc2nsnc2c1 (stereo not drawn) the inhibition was 21%.
With O=C(NC(Cc1c[nH]c2ccccc12)C(=O)OCC(=O)c1ccc(Cl)cc1)Oc1ccccc1 (stereo not drawn) the inhibition was 29%.
